# High-throughput results from PubChem BioAssay.
# An excerpt weighted towards active compounds, which were near 2.3% of everything screened.
# Xi reactivation – X-chromosome reactivation activator; 360,000 tested, 0.055% active; activation, % at 7.58 µM; XiGFP mouse fibroblasts, % GFP-positive cells imaging, 3 d; cells co-treated with 5-aza-dC sensitizer; scaled so ellipticine positive control = 100%;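 active = mean normalized replicate activation at least 10% and every replicate at or above 10%; inconclusive = only one of the two criteria met; inactive = mean below 10% and not all replicates reach 10%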;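 note: 0% = median of on-plate neutral control wells and 100% = ellipticine 6 µM median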
#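 System: 68-5-11 XiGFP fibroblast line | Buffer or medium: DMEM containing 5-aza-dC | Compound: Single point | Times: Compounds 3 days, fix/stain 15 min at room temperature | Benchmarks: Positive control ellipticine, 6 µM final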
# TROY NFkB inh – inhibitors of TROY-dependent NF-kB signaling. inhibition, % at 10 µM. Q293 LMP1-TROYcd NF-kB luciferase reporter, 4 h. 360,000 tested, 0.98% active;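 active = compounds whose plate-normalised and pattern-corrected inhibition of the luciferase reporter signal at the single screening dose is 50% or more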
# TWEAK-Fn14 inh – TWEAK-Fn14 signaling inhibition. AID 1159606. TWEAK-stimulated Fn14 reporter cells, luciferase luminescence, 8 h. inhibition, % at 10 µM. 360,000 tested, 2% active; in the data active = inhibition above about 50%
# LGR2 antag – blocks bursicon-induced cAMP signaling via Drosophila LGR2; 380,000 tested, 0.35% active; inhibition, % at 9.99 µM; HEK293 LGR2, CRE-luciferase, bursicon-stimulated, 4 h;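 active = drop in luminescence signal, shown as inhibition above about 50% in the replicate tests, limit read from the data, passing the limit was not always enough; inconclusive = probably only some replicates passing the limit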;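 note: agonist challenge used bursicon conditioned medium at about half maximal strength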
# EWS-Fli inh – EWS/Fli transcriptional activity inhibition; A673 NR0B1-luciferase reporter, viability-normalised; inhibition, % at 12.6 µM; 350,000 tested, 0.67% active; AID 651661;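 active = mean inhibition of at least 50% after viability correction, with every replicate also passing that limit; inconclusive = mean reaches 50% but only one of two replicates passes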;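 note: firefly luciferase signal divided by Alamar Blue viability fluorescence both relative to DMSO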
# FN deposition inh – fibronectin deposition inhibition. AH1F fibroblasts, Alexa488-fibronectin deposition fluorescence, overnight. AID 743247. inhibition, % at 12.6 µM. 350,000 tested, 0.086% active;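 active = mean inhibition across replicates of 30% or more, regardless of how many single replicates reach that level; inconclusive = mean under 30% yet at least half of replicates reach 30%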;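 note: positive control wells lacked labelled fibronectin entirely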
#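 Material – AH1F fibroblast monolayer, labelled fibronectin deposition · Reagent – labelled fibronectin 24 nM · Timing – 1 h adhesion, overnight exposure · Measured by – fluorescence at 485 nm excitation, 525 nm emission · Read-out – inhibition of fibronectin deposition signal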
# Numbers without * were called inactive; ? = inconclusive; · = not tested or not shown.
SMILES,Xi reactivation,TROY NFkB inh,TWEAK-Fn14 inh,LGR2 antag,EWS-Fli inh,FN deposition inh
COC(=O)c1cc(NC(=O)c2cccnc2)cc(C(=O)OC)c1,0,-27,-4,-5,4,1
O=C(Nc1nc2ccc(S(=O)(=O)N3CCCC3)cc2s1)c1ccccn1,0,-58,-10,-52,-4,8
Cc1cc(C)nc(S/C=C/C(=O)c2ccccc2F)n1,0,70*,93*,·,17,0
O=C(Nc1ccc2c(c1)[C@H]1C[C@H](CC(=O)N3CCOCC3)O[C@H](CO)[C@H]1O2)NC1CCCCC1,0,·,·,-3,6,2
CCCCn1c(=O)[nH]c(=O)c2c1nc(Cn1ncc(Cl)c(Cl)c1=O)n2CCC,0,71*,94*,24,46,-15
COc1ccc(CN(C)C[C@@H]2OCCCC[C@H](C)Oc3ccc(NC(=O)Nc4ccc(C(F)(F)F)cc4)cc3C(=O)N([C@H](C)CO)C[C@@H]2C)cc1,0,·,·,·,71*,·
Cc1ccc(NC(=O)c2noc3c2CCCCC3)cc1,·,-10,51*,24,·,9
FC(F)(F)c1cnc(NNC(=S)Nc2ccc(Cl)cc2)c(Cl)c1,0,59*,61*,49,·,-1
Cc1cccc(-c2nc(S(=O)(=O)c3ccc(F)cc3)c(NCCCN3CCOCC3)o2)c1,0,-12,78*,-3,5,-5
CCOC(=O)N1CCN(Cc2nc(N)nc(Nc3ccc(Oc4ccccc4)cc3)n2)CC1,·,15,52*,·,·,·
CC(=O)n1cc(CO)c2ccccc21,·,6,1,-3,11,·
CC(C)c1[nH]nc2c1C(c1cccnc1)C(C#N)=C(N)O2 (stereo unspecified),·,13,60*,·,·,·
O=C(Nc1nc2cc(Cl)ccc2s1)C1CCCN(S(=O)(=O)c2cccc3cccnc23)C1 (stereo unspecified),·,46,84*,·,·,·
COc1ccc2c3c([nH]c2c1)[C@H](CO)N(C(=O)Nc1ccc(F)cc1)CC31CN(C(=O)c2ccccc2F)C1,0,·,·,15,-2,·
CCOC(=O)c1c(-c2ccc(C)o2)csc1NC(=O)CSc1nnc(C)s1,·,-2,0,·,·,-1
O=C(Nc1ccc(OC(F)(F)F)cc1)Nc1cccnc1,0,-29,-6,-31,-25,1
COc1ccc(S(=O)(=O)Nc2ccc3c(c2)CC(=O)N([C@H](C)CO)C[C@H](C)[C@@H](CN(C)S(=O)(=O)c2ccccc2)O3)cc1,-1,·,·,-3,10,·
COc1cccc(CNC(=O)COC(=O)c2nc(Cl)c(Cl)c(Cl)c2Cl)c1,0,39,94*,7,27,17
Cc1ccc(C(=O)Nc2sc3c(c2C(=O)O)CCCC3)o1,0,-34,31,-32,·,·
O=C(Nc1ccc(-c2nc3ccccc3o2)cc1)C1CCCO1 (stereo unspecified),·,36,50,·,·,·
COc1ccc(-c2nsc3c(N4CCCCC4)ncnc23)cc1,·,80*,102*,·,·,-3
CNc1ccc(/C=C2\CSc3ccccc3C2=O)cc1[N+](=O)[O-],0,62*,83*,8,-13,1
Cc1ccccc1-c1nc2sc3c(c2c(=O)n1N)CCCC3,·,77*,71*,·,·,2
C[C@H](CO)N1C[C@H](C)[C@@H](CN(C)Cc2ccc(C(=O)Nc3ccccc3N)cc2)Oc2ccc(N(C)C)cc2C1=O,0,·,·,16,?,-10
N#Cc1c(N)n(CCOC(=O)c2cccc([N+](=O)[O-])c2)c2nc3ccccc3nc12,·,23,-7,·,·,-6
SMILES,Xi reactivation,TROY NFkB inh,TWEAK-Fn14 inh,LGR2 antag,EWS-Fli inh,FN deposition inh
COc1ccc(OCC(=O)NC2CC(C)(C)NC(C)(C)C2)cc1,·,63*,65*,·,·,·
CCOC(=O)N1CCN(c2ncnc3c2cnn3-c2ccc(OC)cc2)CC1,·,·,46,·,·,·
O=C1Nc2ccc(Br)cc2/C1=C/C(=O)c1ccccc1,0,11,55*,11,32,7
O=C(Nc1ccccc1)C1=C[C@@H](c2ccccc2)C[C@@H](OCc2ccc(CO)cc2)O1,0,-48,-86,-95,-37,-16
O=C(C[C@H]1CC[C@@H](NC(=O)C2CCC2)[C@@H](CO)O1)NC1CCCCC1,0,·,·,8,3,-1
COc1ccc(-n2c(-c3ccccc3)c[n+]3c2CCC3)cc1,0,-8,86*,10,17,-9
Clc1ccc(OCc2nc(-c3ccccn3)no2)c(Br)c1,1,24,67*,69*,24,7
Cc1ccc(NC(=O)c2ccccc2NS(=O)(=O)c2ccc(Cl)s2)cc1S(=O)(=O)N1CCOCC1,0,52*,78*,?,-9,-1
CO[C@H]1CN(C)C(=O)c2cc(NS(=O)(=O)c3ccccc3)ccc2OC[C@@H](C)N(C(=O)NC(C)C)C[C@H]1C,1,·,·,-5,-16,3
COc1cccc(-c2ccc3c(c2)[C@H]2[C@H](CCN2C(=O)c2ccc(F)cc2)[C@@H](CO)N3C)c1,0,·,·,16,-1,-10
O=C(C1CCC1)N1C[C@H]2[C@@H](c3ccccc31)[C@H](CO)N2S(=O)(=O)c1ccccc1,0,·,·,1,5,·
O=C(C[C@@H]1CC[C@@H](NC(=O)Nc2ccccc2)[C@H](CO)O1)NCc1ccccn1,0,·,·,-7,-7,·
CC(C)NC(=O)N(C)C[C@H]1OCc2ccccc2-c2c(n(C)c3ccccc23)C(=O)N([C@H](C)CO)C[C@H]1C,0,·,·,4,6,7
Cc1cccc(OCC(=O)Nc2ccc3c(c2)nc(CCN2CCCCC2)n3C)c1,0,-29,1,2,4,4
COc1cc(SC)ccc1C(=O)Nc1ccc(C)cc1,0,-17,14,·,-37,3
Clc1ccccc1OCCn1nnc2ccccc21,0,-16,95*,-29,-101,4
CCN=C1NN=C(c2cc(C)n(Cc3ccco3)c2C)CS1,0,-1,48,·,64*,0
COc1ccccc1N=Nc1ccc(O)c2ncccc12,0,65*,42,-21,-86,11
Cc1ccc(OCC(=O)c2cc(C)n(-c3cc(C)on3)c2C)c([N+](=O)[O-])n1,0,-19,10,13,-13,1
N#CC1=C(N)C(C#N)(C#N)C(c2cccnc2)C2CC(c3ccccc3)CC=C12 (stereo unspecified),·,10,61*,·,·,·
